Data reported in ChEMBL document CHEMBL1145409, “New sst4/5-selective somatostatin peptidomimetics based on a constrained tryptophan scaffold” (J Med Chem, 2007).
pEC50, pIC50: −log10 of the molar value.

Legend:
[1] = target: Somatostatin receptor type 4 (Homo sapiens, UniProt P31391); assay: Displacement of [125I][Leu8-D-Trp22, Tyr25]-SRIF28 from human SST4 receptor
Method in brief: (§1)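 Membrane pellets from CHO-K1 or CCL39 cells stably expressing the human receptor subtype, cut as 20 µm sections on slides for receptor autoradiography. Full displacement of [125I]-[Leu8,D-Trp22,Tyr25]-SRIF-28 by unlabeled compound at 0.1–1000 nmol/L, SRIF-28 run in parallel. Quantified by image analysis against calibrated isotope tissue standards to give IC50; mean ± SEM of 2–4 independent repetitions.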

[2] = target: Somatostatin receptor type 3 (Homo sapiens, UniProt P32745); assay: Displacement of [125I][Leu8-D-Trp22, Tyr25]-SRIF28 from human SST3 receptor; method in brief: as §1
[3] = target: Somatostatin receptor type 1 (Homo sapiens, UniProt P30872); assay: Displacement of [125I][Leu8-D-Trp22, Tyr25]-SRIF28 from human SST1 receptor; method in brief: as §1
[4] = target: Somatostatin receptor type 2 (Homo sapiens, UniProt P30874); assay: Displacement of [125I][Leu8-D-Trp22, Tyr25]-SRIF28 from human SST2 receptor; method in brief: as §1
[5] = target: T1, Somatostatin receptor type 5 (Homo sapiens, UniProt P35346); assay: Displacement of [125I][Leu8-D-Trp22, Tyr25]-SRIF28 from human SST5 receptor; method in brief: as §1
[6] = target: T1, Somatostatin receptor type 5; assay: Agonist activity at human SST5 receptor expressed in CHOK1 cells assessed as effect on forskolin-induced cAMP production; format: functional, cell-based, CHO-K1
Method in brief: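 Stably transfected sst5 CHO-K1 cells preincubated 30 min at 37 °C in medium with 0.5 mM IBMX, then 30 min at 37 °C with 0.5 mM IBMX, with or without 10 µM forskolin and graded compound concentrations. Cells lysed; cAMP measured by scintillation proximity assay, expressed as % stimulation over nonstimulated level. EC50 from nonlinear regression of dose-response curves; three experiments, triplicate wells.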

Chain of Somatostatin receptor type 3 (P32745 whole entry): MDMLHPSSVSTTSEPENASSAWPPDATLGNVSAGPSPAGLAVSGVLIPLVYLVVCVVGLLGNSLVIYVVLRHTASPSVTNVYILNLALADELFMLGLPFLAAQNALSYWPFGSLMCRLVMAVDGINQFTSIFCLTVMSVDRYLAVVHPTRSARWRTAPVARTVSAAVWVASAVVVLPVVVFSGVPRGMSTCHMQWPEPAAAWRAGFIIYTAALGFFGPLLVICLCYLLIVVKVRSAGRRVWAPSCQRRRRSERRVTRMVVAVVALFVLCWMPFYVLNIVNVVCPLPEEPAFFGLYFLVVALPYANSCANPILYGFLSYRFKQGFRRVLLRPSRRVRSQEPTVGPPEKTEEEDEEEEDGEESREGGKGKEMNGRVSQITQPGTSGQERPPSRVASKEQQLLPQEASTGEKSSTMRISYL
Chain of Somatostatin receptor type 4 (P31391 whole entry): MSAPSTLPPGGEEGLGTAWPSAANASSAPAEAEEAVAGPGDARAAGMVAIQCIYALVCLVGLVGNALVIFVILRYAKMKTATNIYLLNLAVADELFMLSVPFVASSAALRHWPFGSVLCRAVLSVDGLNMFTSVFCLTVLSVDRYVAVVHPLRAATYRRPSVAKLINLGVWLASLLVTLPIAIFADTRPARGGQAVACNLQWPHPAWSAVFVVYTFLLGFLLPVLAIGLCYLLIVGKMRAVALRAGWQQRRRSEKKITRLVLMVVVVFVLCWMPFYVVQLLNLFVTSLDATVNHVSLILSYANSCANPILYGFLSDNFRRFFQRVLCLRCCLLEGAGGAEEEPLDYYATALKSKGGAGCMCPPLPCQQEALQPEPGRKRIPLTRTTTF
T1 sequence (P35346 whole entry): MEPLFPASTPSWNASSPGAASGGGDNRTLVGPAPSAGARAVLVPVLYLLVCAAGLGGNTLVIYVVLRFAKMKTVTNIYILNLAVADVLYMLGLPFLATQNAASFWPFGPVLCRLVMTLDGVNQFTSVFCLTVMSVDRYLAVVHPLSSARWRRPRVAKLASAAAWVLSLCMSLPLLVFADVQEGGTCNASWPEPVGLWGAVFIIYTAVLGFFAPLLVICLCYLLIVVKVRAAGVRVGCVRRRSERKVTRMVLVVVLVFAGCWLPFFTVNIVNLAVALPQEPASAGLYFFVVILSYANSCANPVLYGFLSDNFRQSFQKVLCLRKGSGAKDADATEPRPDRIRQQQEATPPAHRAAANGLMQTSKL
Chain of Somatostatin receptor type 2 (P30874 whole entry): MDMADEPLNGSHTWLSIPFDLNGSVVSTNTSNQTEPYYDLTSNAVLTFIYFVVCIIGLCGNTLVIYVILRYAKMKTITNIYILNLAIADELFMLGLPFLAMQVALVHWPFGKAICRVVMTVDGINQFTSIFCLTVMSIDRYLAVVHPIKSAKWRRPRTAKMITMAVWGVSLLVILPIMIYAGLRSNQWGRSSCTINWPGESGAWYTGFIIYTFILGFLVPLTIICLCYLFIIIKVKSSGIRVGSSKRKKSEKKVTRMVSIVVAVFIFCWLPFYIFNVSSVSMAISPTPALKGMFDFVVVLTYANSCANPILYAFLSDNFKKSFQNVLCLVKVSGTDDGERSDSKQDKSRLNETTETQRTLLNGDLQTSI
Chain of Somatostatin receptor type 1 (P30872 whole entry): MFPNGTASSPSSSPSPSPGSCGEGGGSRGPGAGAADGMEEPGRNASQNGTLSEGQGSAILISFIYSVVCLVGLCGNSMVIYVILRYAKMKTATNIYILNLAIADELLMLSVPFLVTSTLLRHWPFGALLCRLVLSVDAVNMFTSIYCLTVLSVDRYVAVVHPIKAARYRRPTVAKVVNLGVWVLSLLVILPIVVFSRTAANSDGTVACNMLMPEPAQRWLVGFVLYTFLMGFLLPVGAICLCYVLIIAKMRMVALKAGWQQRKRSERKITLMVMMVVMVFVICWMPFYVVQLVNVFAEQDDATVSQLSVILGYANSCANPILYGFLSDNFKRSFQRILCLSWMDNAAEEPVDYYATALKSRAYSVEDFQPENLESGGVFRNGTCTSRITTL

Row | pIC50 [1] | pIC50 [2] | pIC50 [3] | pIC50 [4] | pIC50 [5] | pEC50 [6] | Structure (SMILES)
1 | 6.89 | < 6.00 | < 6.00 | 6.45 | 6.50 |  | NCCCCCN1Cc2[nH]c3ccccc3c2C[C@@H](NC(=O)CC(c2ccccc2)c2ccccc2)C1=O
2 | 8.48 | 6.60 | 6.63 | 7.08 | 8.92 | 7.89 | NCCCC[C@@H](C(=O)NCc1ccccc1)N1Cc2[nH]c3ccccc3c2C[C@@H](NC(=O)Cc2ccccc2)C1=O
3 | 7.14 | 6.16 | 7.05 | 6.99 | 8.10 |  | NCCCC[C@@H](C(=O)NCc1ccccc1)N1Cc2[nH]c3ccccc3c2C[C@@H](NC(=O)CC(c2ccccc2)c2ccccc2)C1=O
4 | 7.12 | < 6.00 | < 6.00 | < 6.00 | 6.61 |  | NCCCCCN1Cc2[nH]c3ccccc3c2C[C@@H](NC(=O)Cc2ccccc2)C1=O
